Compound activity (PubChem BioAssay)
Shown are actives, neighbours in structure and some others; about 1.2% of the full set was active somewhere.
PMI act satM6P: human PMI activators, high substrate, primary screen, biochemical, fluorescence intensity, near-saturating mannose 6-phosphate; coupled PMI enzyme assay, resazurin fluorescence, 20 min; hits give high values; 1 = untreated enzyme, 0 = substrate-free blank; AID 1216, 2008; activation factor at 20 µM; 0.34% of 190,000 active; Mannose-6-phosphate isomerase (Homo sapiens), P34949;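 active means activation factor of 2 or more at 20 µM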
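Material: human phosphomannose isomerase with PGI, G6PDH, diaphorase coupling enzymes; amount: PMI at 15 ng/mL final; also added: Mannose-6-phosphate 1.0 mM (near-saturating) plus 0.22 mM NADP+; incubation: enzyme reaction with compound 20 min at room temperature; signal: resorufin fluorescence (Ex 544/Em 590 nm) from resazurin via diaphorase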
Diaphorase act: compounds boosting diaphorase resazurin reduction – biochemical, uHTS, resorufin fluorescence, counter-screen for diaphorase-coupled primary assays, primary screen | Diaphorase/resazurin coupled assay, 16 min; hits give high values; 1 = vehicle wells, 0 = NADH-free wells | activation factor at 20 µM | 0.005% of 190,000 active | AID 1229, 2008;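 active means diaphorase activity raised at least twofold by the compound at 20 µM; inactive means activation factor below 2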
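Material: Clostridium kluyveri diaphorase, purified enzyme; Quantity: enzyme 0.07 U/mL final; Medium: HEPES pH 7.4 buffer with MgCl2 and Tween 20; Dosing: single compound dose of 20 µM, 1% DMSO final; Schedule: 16 min reaction at room temperature; Measured by: red resorufin fluorescence at 544/590 nm excitation/emission.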
HMGR II inh: inhibitors of E. faecalis class II HMGR, primary screen, biochemical, Enterococcus faecalis; purified E. faecalis HMGR, NADPH absorbance 340 nm kinetic; inhibition, % at 10 µM; 0.41% of 190,000 active; AID 1066, 2008;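 active means inhibition above a set limit, the median over all tested compounds plus 3 SD, cut at about 9.5% in these data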;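 further: enzyme runs in reverse so mevalonate oxidation gives rising NADPH absorbance; 0% = complete reaction with DMSO and 100% = background rate lacking mevalonate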
p47phox inh: p47phox/p22phox peptide binding inhibitors, primary screen, biochemical, uHTS, NADPH oxidase regulatory subunit | fluorescence polarization, 2 h | Neutrophil cytosol factor 1 (Homo sapiens), P14598 | inhibition, % at 24.7 µM | 0.53% of 220,000 active | AID 1274, 2008;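 active means inhibition above about 30%, limit read from the data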;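 further: 0% = p47phox with labelled peptide and 100% = labelled peptide alone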
Target sequence (P14598 whole entry, looked up): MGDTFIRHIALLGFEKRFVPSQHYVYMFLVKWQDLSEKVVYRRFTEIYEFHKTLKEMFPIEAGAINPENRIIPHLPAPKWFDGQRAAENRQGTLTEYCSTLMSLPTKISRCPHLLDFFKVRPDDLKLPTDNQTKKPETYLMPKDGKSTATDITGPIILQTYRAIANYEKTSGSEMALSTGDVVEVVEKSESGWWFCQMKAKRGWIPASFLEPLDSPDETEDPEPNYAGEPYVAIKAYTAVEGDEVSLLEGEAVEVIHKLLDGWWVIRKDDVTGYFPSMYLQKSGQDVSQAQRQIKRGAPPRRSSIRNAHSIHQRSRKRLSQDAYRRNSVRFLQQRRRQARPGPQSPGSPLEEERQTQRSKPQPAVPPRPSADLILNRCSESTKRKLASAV
PMI act: activators of human PMI, primary screen, biochemical, fluorescence intensity, near-Km mannose 6-phosphate; AID 1214, 2008; Mannose-6-phosphate isomerase (Homo sapiens), P34949; activation factor at 20 µM; 0.005% of 190,000 active; purified human PMI, coupled resazurin fluorescence, 20 min; hits give high values; 1 = vehicle control, 0 substrate-free wells;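 active means activation factor of 2 or more at 20 µM, relative to plate controls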
Redox H2O2 prof: compounds producing H2O2 with reducing agent – biochemical, NIH compound library profiling, artefact control for MLSCN library redox annotation, primary screen; AID 878, 2007; activation, % at 10 µM; DTT-dependent redox cycling H2O2, phenol red/HRP absorbance; 100% = 100 µM peroxide control, 0% = buffer; 0.03% of 200,000 active;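 active means activation of at least 50% relative to the plate's high and low controls in the primary single-dose screen; inactive means activation below 50%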;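 further: compound incubated with DTT at 0.8 mM final as the reducing agent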
Numbers without * were called inactive; ! = not confirmed by another sample.

How did Cc1ccnc(NS(=O)(=O)c2ccc(NC(=O)CSc3nc(-c4ccccc4)cc(=O)[nH]3)cc2)n1 do in these assays?
PMI act satM6P: 1; Diaphorase act: 0.8; HMGR II inh: 1; p47phox inh: -1; PMI act: 1.1; Redox H2O2 prof: 0

Results for O=C(CN1CCN(CCN2C(=O)c3cccc4cccc(c34)C2=O)CC1)c1ccc(F)cc1 ?
PMI act satM6P: 1.6; Diaphorase act: 0.9; HMGR II inh: 0; p47phox inh: -15; PMI act: 1.4; Redox H2O2 prof: 0

How did Cc1cccc(C)c1NC(=O)c1sc(Cl)nc1C do in these assays?
PMI act satM6P: 1; Diaphorase act: 1; HMGR II inh: 0; p47phox inh: -7; PMI act: 1; Redox H2O2 prof: 0

Results for CC[n+]1c(C)cc2c(sc3ccccc32)c1C ?
PMI act satM6P: 1.7; Diaphorase act: 0.9; HMGR II inh: -1; p47phox inh: 33*; PMI act: 1.4; Redox H2O2 prof: -2

Results for O=c1c(Cc2ccccc2)c(O)ccn1Cc1ccco1 ?
PMI act satM6P: 0.8; Diaphorase act: 0.9; HMGR II inh: -8; p47phox inh: -7; PMI act: 0.9; Redox H2O2 prof: 0

What do the screens show for `Cc1ccc(NC2Sc3ccccc3NC2=O)cc1` (stereo not given)?
PMI act satM6P: 2.1*; Diaphorase act: 0.9; HMGR II inh: 7; p47phox inh: -11; PMI act: 1.6; Redox H2O2 prof: 0

What do the screens show for `Clc1cccc(N/N=C/c2ccncc2)c1`?
PMI act satM6P: 1.2; Diaphorase act: 0.9; HMGR II inh: 0; p47phox inh: -17; PMI act: 1.1; Redox H2O2 prof: 0

What do the screens show for `CCC(C(=O)OC)n1cnc2c(nnn2-c2ccc(OC)cc2)c1=O` (stereo not given)?
PMI act satM6P: 1; Diaphorase act: 0.9; HMGR II inh: -3; p47phox inh: -6; PMI act: 0.9; Redox H2O2 prof: 0

How did CC(C)CCN1CCN(Cc2ccc(N3CCNC3=O)cc2)CC1CCO (stereo not given) do in these assays?
PMI act satM6P: 1; Diaphorase act: 1.1; HMGR II inh: -6; p47phox inh: -4; PMI act: 1; Redox H2O2 prof: 0

How did CCOC(=O)c1nnn(-c2nonc2N)c1-c1ccccc1 do in these assays?
PMI act satM6P: 1; Diaphorase act: 0.9; HMGR II inh: 1; p47phox inh: -9; PMI act: 1; Redox H2O2 prof: 1

Results for COc1cccc(C(=O)OCn2nnc3ccccc3c2=O)c1 ?
PMI act satM6P: 0.9; Diaphorase act: 0.9; HMGR II inh: -1; p47phox inh: -22; PMI act: 0.9; Redox H2O2 prof: -1

Results for CC1(CCc2ccccc2)NC(=S)N(c2ccccc2)N1 (stereo not given) ?
PMI act satM6P: 2.8*; Diaphorase act: 0.9; HMGR II inh: -5; p47phox inh: -2; PMI act: 1.5; Redox H2O2 prof: 0

What do the screens show for `CCOc1cccc2c1OC1(C)CC2NC(=O)N1Cc1ccccc1` (stereo not given)?
PMI act satM6P: 1; Diaphorase act: 0.9; HMGR II inh: 0; p47phox inh: 60*; PMI act: 1; Redox H2O2 prof: -1

How did CCN(CC)c1ccc([N+](=O)[O-])cc1C(=O)N1CCOCC1 do in these assays?
PMI act satM6P: 0.8; Diaphorase act: 1; HMGR II inh: -1; p47phox inh: 5; PMI act: 0.9; Redox H2O2 prof: 1

Results for CCN(CC)c1ccc(/C=N/NS(=O)(=O)c2ccc(C)c([N+](=O)[O-])c2)cc1 ?
PMI act satM6P: 1.4; Diaphorase act: 0.7; HMGR II inh: -5; p47phox inh: -6; PMI act: 1.1; Redox H2O2 prof: 0

How did OCCCCNc1cccc2ccccc12 do in these assays?
PMI act satM6P: 0.9; Diaphorase act: 0.7; HMGR II inh: 0; p47phox inh: 42*; PMI act: 0.6; Redox H2O2 prof: 0

What do the screens show for `Cc1cc(C)nc(/N=C2\NC(=O)CC(C(=O)O)N2c2ccc(C)c(C)c2)n1` (stereo not given)?
PMI act satM6P: 1; Diaphorase act: 0.9; HMGR II inh: -2; p47phox inh: 6; PMI act: 1; Redox H2O2 prof: -1

How did COc1ccc(-c2c3c([nH]c(=S)c2C#N)CCC3)cc1 do in these assays?
PMI act satM6P: 2.1*; Diaphorase act: 0.9; HMGR II inh: 0; p47phox inh: -11; PMI act: 1.6; Redox H2O2 prof: -3

Results for CC(=O)/C(=N/Nc1cccc(Cl)c1)N1CCOCC1 ?
PMI act satM6P: 2*; Diaphorase act: 0.9; HMGR II inh: -5; p47phox inh: -4; PMI act: 1.6; Redox H2O2 prof: 0

How did CN(C1CCCCC1)S(=O)(=O)c1ccc2c(c1)c(=O)c(C(=O)NCCN1CCCC1)cn2C do in these assays?
PMI act satM6P: 1.1; Diaphorase act: 1.1; HMGR II inh: 3; p47phox inh: 51*; PMI act: 1.1; Redox H2O2 prof: -1

Results for C[C@H](NS(=O)(=O)c1ccccc1)C(=O)OCC(=O)NC(=O)Nc1ccc2c(c1)OCCO2 ?
PMI act satM6P: 0.8; Diaphorase act: 0.8; HMGR II inh: 0; p47phox inh: -1; PMI act: 0.9; Redox H2O2 prof: -1

Results for Cc1cccc2cc(CN(Cc3ccco3)C(=O)Nc3cccc(C#N)c3)c(Cl)nc12 ?
PMI act satM6P: 1; Diaphorase act: 0.9; HMGR II inh: -4; p47phox inh: -22; PMI act: 0.9; Redox H2O2 prof: 1

Results for O=C(COC(=O)CCC(=O)c1cccs1)NCc1ccccc1 ?
PMI act satM6P: 1.1; Diaphorase act: 1; HMGR II inh: 1; p47phox inh: -2; PMI act: 1.2; Redox H2O2 prof: 0

What do the screens show for `CC12CCC(C(=O)N(CSC(=S)N/N=C\c3ccccc3O)C1=O)C2(C)C` (stereo not given)?
PMI act satM6P: 1.1; Diaphorase act: 0.4; HMGR II inh: 9.9*; p47phox inh: -11; PMI act: 0.8; Redox H2O2 prof: 1
